From ChEMBL document CHEMBL2331228, “Synthesis and insight into the structure-activity relationships of chalcones as antimalarial agents” (J Med Chem, 2013)
In brackets after ≈: the same amount, converted by molar mass.

System: Plasmodium falciparum
Experiment: Antimalarial activity against schizont stage of chloroquine-sensitive Plasmodium falciparum 3D7 after more than 40 hrs by Giemsa staining-based light microscopic analysis
Type: functional
Conditions: 3D7, 40 h
Summary of the method: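 Ring stages (5% D-sorbitol synchronized) of 3D7 were grown in RPMI with 10% FBS, gentamycin and Fungizone at 37 °C under CO2. They were exposed in duplicate to compound (DMSO stock, 5 mg/mL) at 2, 10 and 50 μg/mL, with 3% cell suspension and 1% parasitized cells, for >40 h. Giemsa-stained thin smears were counted for schizonts. MIC is the lowest concentration giving 100% inhibition of schizont maturation.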

MIC [µM]	Structure (SMILES)
120 (≈ 50.1 µg/mL)	CCOc1ccc(/C=C/C(=O)c2ccc3c(c2O)C=CC(C)(CCC=C(C)C)O3)cc1 (centres undefined)
4.11 (≈ 2 µg/mL)	CC(C)=CCCC1(C)C=Cc2c(ccc(C(=O)/C=C/c3cccnc3)c2OCCN2CCCCC2)O1 (centres undefined)
25.2 (≈ 10 µg/mL)	COc1cc(OC)c(OC)cc1/C=C/C(=O)c1ccc2c(c1O)C=CC(C)(C)O2
32.6 (≈ 10 µg/mL)	CC1(C)C=Cc2c(ccc(C(=O)/C=C/c3cccnc3)c2O)O1
23.5 (≈ 10 µg/mL)	CC(C)=CCCC1(C)C=Cc2c(ccc(C(=O)/C=C/c3cnc4ccccc4c3)c2O)O1 (centres undefined)
155 (≈ 50.1 µg/mL)	CC1(C)C=Cc2c(ccc(C(=O)/C=C/c3ccc(O)cc3)c2O)O1
124 (≈ 50.1 µg/mL)	COc1ccccc1/C=C/C(=O)c1ccc2c(c1O)C=CC(C)(CCC=C(C)C)O2 (centres undefined)
3.67 (≈ 2 µg/mL)	CC1(C)C=Cc2c(ccc(C(=O)/C=C/c3ccc(OCCN4CCCCC4)cc3)c2OCCN2CCCCC2)O1
21.6 (≈ 10 µg/mL)	COc1cc(/C=C/C(=O)c2ccc3c(c2O)C=CC(C)(CCC=C(C)C)O3)cc(OC)c1OC (centres undefined)
3.26 (≈ 2 µg/mL)	CC(C)=CCCC1(C)C=Cc2c(ccc(C(=O)/C=C/c3ccc(OCCN4CCCCC4)cc3)c2OCCN2CCCCC2)O1 (centres undefined)
128 (≈ 50.1 µg/mL)	CC(C)=CCCC1(C)C=Cc2c(ccc(C(=O)/C=C/c3ccc(F)cc3)c2O)O1 (centres undefined)
123 (≈ 50.1 µg/mL)	COc1ccc(/C=C/C(=O)c2ccc3c(c2O)CCC(C)(CCCC(C)C)O3)cc1 (centres undefined)
26.7 (≈ 10 µg/mL)	CC(C)=CCCC1(C)C=Cc2c(ccc(C(=O)/C=C/c3ccccn3)c2O)O1 (centres undefined)
123 (≈ 50.1 µg/mL)	Cc1ccc2nc(Cl)c(/C=C/C(=O)c3ccc4c(c3O)C=CC(C)(C)O4)cc2c1
146 (≈ 50 µg/mL)	CC1(C)C=Cc2c(ccc(C(=O)/C=C/c3ccc(F)c(F)c3)c2O)O1
25.6 (≈ 10 µg/mL)	CC(C)=CCCC1(C)C=Cc2c(ccc(C(=O)/C=C/c3ccc(O)cc3)c2O)O1 (centres undefined) [LESPEOL]
127 (≈ 50.1 µg/mL)	CC(C)CCCC1(C)CCc2c(ccc(C(=O)/C=C/c3ccc(O)cc3)c2O)O1 (centres undefined)
119 (≈ 50.1 µg/mL)	CC(C)=CCCC1(C)C=Cc2c(ccc(C(=O)/C=C/c3ccc([N+](=O)[O-])cc3)c2O)O1 (centres undefined)
128 (≈ 50.1 µg/mL)	CC1(C)C=Cc2c(ccc(C(=O)/C=C/c3cc4ccccc4nc3Cl)c2O)O1
22.6 (≈ 9.28 µg/mL)	CC(C)=CCCC1(C)C=Cc2c(ccc(C(=O)/C=C/c3ccc(F)c(F)c3)c2O)O1 (centres undefined)

MIC [µM]	Structure (SMILES)
154 (≈ 50.1 µg/mL)	CC1(C)C=Cc2c(ccc(C(=O)/C=C/c3ccc(F)cc3)c2O)O1
109 (≈ 50.1 µg/mL)	CC(C)=CCCC1(C)C=Cc2c(ccc(C(=O)/C=C/c3cc4ccccc4nc3Cl)c2O)O1 (centres undefined)
4.77 (≈ 2 µg/mL)	CC(C)=CCCC1(C)C=Cc2c(ccc(C(=O)/C=C/c3cccc([N+](=O)[O-])c3)c2O)O1 (centres undefined)
5.33 (≈ 2 µg/mL)	CC(C)=CCCC1(C)C=Cc2c(ccc(C(=O)/C=C/c3cccnc3)c2O)O1 (centres undefined)
28.6 (≈ 10 µg/mL)	CC1(C)C=Cc2c(ccc(C(=O)/C=C/c3cc(C=O)ccc3O)c2O)O1
30.9 (≈ 10 µg/mL)	CC1(C)C=Cc2c(ccc(C(=O)CCc3ccc(O)cc3)c2O)O1
32.4 (≈ 10 µg/mL)	CC1(C)CCc2c(ccc(C(=O)/C=C/c3cccnc3)c2O)O1
28.2 (≈ 10 µg/mL)	COc1ccc(/C=C/C(=O)c2ccc(O)c(CC=C(C)C)c2O)cc1O
28.2 (≈ 10 µg/mL)	COc1ccc(/C=C/C(=O)c2cc(CC=C(C)C)c(O)cc2O)cc1O
28.6 (≈ 9.67 µg/mL)	COc1ccc(/C=C/C(=O)c2cc(CC=C(C)C)c(O)cc2O)cc1
106 (≈ 50.1 µg/mL)	CC(C)=CCCC1(C)C=Cc2c(ccc(C(=O)/C=C/c3cc4cc(C)ccc4nc3Cl)c2O)O1 (centres undefined)
15.2 (≈ 10 µg/mL)	COCOc1ccc(/C=C/C(=O)c2c(O)c3c(c4c2OC(C)(CCC=C(C)C)C=C4)OC(C)(CCC=C(C)C)C=C3)cc1C(OC)OC (centres undefined)
147 (≈ 50.1 µg/mL)	CC1(C)C=Cc2c(ccc(C(=O)/C=C/c3ccc(Cl)cc3)c2O)O1
10.3 (≈ 4.33 µg/mL)	CC(C)=CCCC1(C)C=Cc2c(ccc(C(=O)CCc3cc(C=O)ccc3O)c2O)O1 (centres undefined)
25.1 (≈ 10 µg/mL)	COc1cc(OC)c(OC)cc1/C=C/C(=O)c1cc(CC=C(C)C)c(O)cc1O
28.4 (≈ 10 µg/mL)	CCOc1ccc(/C=C/C(=O)c2cc(CC=C(C)C)c(O)cc2O)cc1
28.2 (≈ 10 µg/mL)	COc1cc(/C=C/C(=O)c2cc(CC=C(C)C)c(O)cc2O)ccc1O
29.6 (≈ 10 µg/mL)	COc1ccccc1/C=C/C(=O)c1cc(CC=C(C)C)c(O)cc1O
27.2 (≈ 10 µg/mL)	COc1ccc(/C=C/C(=O)c2cc(CC=C(C)C)c(O)cc2O)cc1OC
